Experimental data taken from ChEMBL document CHEMBL1132566, “A new class of pseudopeptide antagonists of the kinin B1 receptor containing alkyl spacers” (J Med Chem, 1999).
Active and inactive are the calls of the source. The rule behind the calls is not given here. Where a SMILES comes first, the peptide text is derived from it. [ ]: non-standard residue; d: D form. Oic = O=C(O)[C@@H]1C[C@@H]2CCCC[C@@H]2N1; d2Nal = N[C@H](Cc1ccc2ccccc2c1)C(=O)O; Hyp = O=C(O)[C@@H]1C[C@@H](O)CN1; dTic = O=C(O)[C@H]1Cc2ccccc2CN1; 2Thi = N[C@@H](Cc1cccs1)C(=O)O

Experiments:
Assay type in all cases: functional, tissue-based
B2 bradykinin receptor = target: T1, B2 bradykinin receptor (Cavia porcellus, UniProt O70526); experiment: (§1) Antagonistic activity against Bradykinin receptor B2 of guinea pig ileum longitudinal smooth muscle.; conditions: for Kb: read-out: pA2 (converted)
T1 sequence (O70526 whole entry): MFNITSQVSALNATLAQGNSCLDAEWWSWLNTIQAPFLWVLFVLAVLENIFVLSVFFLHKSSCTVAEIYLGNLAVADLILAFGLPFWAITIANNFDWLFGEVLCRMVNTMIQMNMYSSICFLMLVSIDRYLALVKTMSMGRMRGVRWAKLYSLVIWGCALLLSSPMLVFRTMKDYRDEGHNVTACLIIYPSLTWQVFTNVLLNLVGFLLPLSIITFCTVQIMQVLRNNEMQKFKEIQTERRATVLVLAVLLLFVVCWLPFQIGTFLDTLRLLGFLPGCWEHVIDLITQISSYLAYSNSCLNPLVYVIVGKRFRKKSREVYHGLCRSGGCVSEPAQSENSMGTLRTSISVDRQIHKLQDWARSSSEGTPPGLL
Procedure, shortened: (§2)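 Guinea pig ileum longitudinal muscle-myenteric plexus strips in oxygenated (95% O2/5% CO2) Krebs with indomethacin, guanethidine (3 μM each), chlorpheniramine, atropine (1 μM each). Cumulative BK curves with thiorphan, bestatin, captopril (1 μM each); antagonist given 15 min before repeat curve at 1–10 μM. Contraction read-out; pA2 (dose ratio 2), mean ± SE of 4–15 experiments.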

B1 bradykinin receptor = target: T2, B1 bradykinin receptor (Rattus norvegicus, UniProt P97583); experiment: Antagonistic activity against Bradykinin receptor B1 of rat ileum longitudinal smooth muscle.; conditions: for Kb: read-out: pA2 (converted)
T2 sequence (P97583 whole entry): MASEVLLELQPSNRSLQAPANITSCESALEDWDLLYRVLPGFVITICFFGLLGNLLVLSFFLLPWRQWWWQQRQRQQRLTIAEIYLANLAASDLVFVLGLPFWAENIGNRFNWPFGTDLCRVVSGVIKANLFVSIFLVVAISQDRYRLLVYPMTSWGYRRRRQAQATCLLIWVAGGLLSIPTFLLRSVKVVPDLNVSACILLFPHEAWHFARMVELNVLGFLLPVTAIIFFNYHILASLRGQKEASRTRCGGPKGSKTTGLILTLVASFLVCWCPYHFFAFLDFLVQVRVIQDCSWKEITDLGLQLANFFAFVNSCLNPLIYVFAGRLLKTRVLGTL
Procedure, shortened: as §2, with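 “Rat” for “Guinea pig”, “desArg9-BK” for “BK”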

[1] = target: T3, B2 bradykinin receptor (Cavia porcellus) (UniProt O70526); experiment: as §1; procedure, shortened: as §2
T3 sequence (whole entry): T1 sequence (O70526 whole entry)

| pA2 (B2 bradykinin receptor) | pA2 (B1 bradykinin receptor) | Kb (B2 bradykinin receptor) [µM] | Kb (B1 bradykinin receptor) [µM] | pA2 [1] | SMILES |
| --- | --- | --- | --- | --- | --- |
| 5.5 | 6.3 | – | – | – | NCCCC[C@H](NC(=O)[C@@H](N)CCCCN)C(=O)N[C@@H](CCCN=C(N)N)C(=O)NCCCCCCCCCCC(=O)N[C@@H](CO)C(=O)N[C@@H](C(=O)N1[C@@H](C(=O)O)C[C@@H]2CCCC[C@@H]21)C1Cc2ccccc2C1 |
| – | – | 1 | 0.0631 | – | CC[C@H](C)[C@H](NC(=O)[C@@H](Cc1ccc2ccccc2c1)NC(=O)[C@H](CO)NC(=O)[C@H](Cc1ccccc1)NC(=O)CNC(=O)[C@@H]1CCCN1C(=O)[C@@H]1CCCN1C(=O)[C@H](CCCN=C(N)N)NC(=O)[C@H](CCCCN)NC(C)=O)C(=O)O (Ac-KRPPGFS[d2Nal]I-OH) |
| – | – | – | 0.794 | inactive | NCCCC[C@H](NC(=O)[C@@H](N)CCCCN)C(=O)N[C@@H](CCCN=C(N)N)C(=O)NCCCCCCCCCCC(=O)N[C@@H](CO)C(=O)N1Cc2ccccc2C[C@@H]1C(=O)N1[C@H](C(=O)O)C[C@@H]2CCCC[C@@H]21 |
| – | – | – | 10 | inactive | NC(N)=NCCC[C@@H](N)C(=O)N[C@@H](CCCN=C(N)N)C(=O)NC1(C(=O)N[C@@H](CO)C(=O)N2Cc3ccccc3C[C@@H]2C(=O)N2[C@H](C(=O)O)C[C@@H]3CCCC[C@@H]32)CCCCC1 |
| – | – | – | 0.251 | inactive | CC(=O)N[C@@H](CCCCN)C(=O)N[C@@H](CCCN=C(N)N)C(=O)NCCCCCCCCCCC(=O)N[C@@H](CO)C(=O)N1Cc2ccccc2C[C@@H]1C(=O)N1[C@H](C(=O)O)C[C@@H]2CCCC[C@@H]21 |
| – | – | 3.98 | 0.1 | – | NC(N)=NCCC[C@@H](N)C(=O)N[C@@H](CCCN=C(N)N)C(=O)NCCCCCCCCCCCC(=O)N[C@@H](CO)C(=O)N1Cc2ccccc2C[C@@H]1C(=O)N1[C@H](C(=O)O)C[C@@H]2CCCC[C@@H]21 |
| – | – | – | 2.51 | inactive | NC(N)=NCCC[C@@H](N)C(=O)N[C@@H](CCCN=C(N)N)C(=O)NCCC(=O)NC1(C(=O)NCCC(=O)N[C@@H](CO)C(=O)N2Cc3ccccc3C[C@@H]2C(=O)N2[C@H](C(=O)O)C[C@@H]3CCCC[C@@H]32)CCCCCC1 |
| – | – | 0.00631 | 0.02 | – | NC(N)=NCCC[C@@H](N)C(=O)N[C@@H](CCCN=C(N)N)C(=O)N1CCC[C@H]1C(=O)N1C[C@H](O)C[C@H]1C(=O)NCC(=O)N[C@H](C(=O)N[C@@H](CO)C(=O)N[C@@H](C(=O)N1[C@H](C(=O)N[C@@H](CCCN=C(N)N)C(=O)O)C[C@@H]2CCCC[C@@H]21)C1Cc2ccccc2C1)C1Cc2ccccc2C1 |
| – | – | – | 6.31 | inactive | NC(N)=NCCC[C@@H](N)C(=O)N[C@@H](CCCN=C(N)N)C(=O)NCC(=O)NC1(C(=O)NCC(=O)N[C@@H](CO)C(=O)N2Cc3ccccc3C[C@@H]2C(=O)N2[C@H](C(=O)O)C[C@@H]3CCCC[C@@H]32)CCCCCC1 |
| – | – | 2 | 0.158 | – | N=C(N)NCCC[C@@H](N)C(=O)N[C@@H](CCCNC(=N)N)C(=O)N1CCC[C@H]1C(=O)N1C[C@H](O)C[C@H]1C(=O)NCC(=O)N[C@@H](Cc1cccs1)C(=O)N[C@@H](CO)C(=O)N1Cc2ccccc2C[C@@H]1C(=O)N1[C@H](C(=O)O)C[C@@H]2CCCC[C@@H]21 (H-[dR]RP[Hyp]G[2Thi]S[dTic][Oic]-OH) |
| – | – | 0.794 | 10 | – | NC(N)=NCCC[C@@H](N)C(=O)N[C@@H](CCCN=C(N)N)C(=O)NCCCCCCCCCCC(=O)N[C@@H](CO)C(=O)N[C@@H](C(=O)N1[C@H](C(=O)N[C@@H](CCCN=C(N)N)C(=O)O)C[C@@H]2CCCC[C@@H]21)C1Cc2ccccc2C1 |
| – | – | 3.16 | 0.00794 | – | NCCCC[C@H](NC(=O)[C@@H](N)CCCCN)C(=O)N[C@@H](CCCN=C(N)N)C(=O)N1CCC[C@H]1C(=O)N1C[C@H](O)C[C@H]1C(=O)NCC(=O)N[C@H](C(=O)N[C@@H](CO)C(=O)N[C@@H](C(=O)N1[C@H](C(=O)O)C[C@@H]2CCCC[C@@H]21)C1Cc2ccccc2C1)C1Cc2ccccc2C1 |
| – | – | – | 1.26 | inactive | NC(N)=NCCC[C@@H](N)C(=O)N[C@@H](CCCN=C(N)N)C(=O)NC1(C(=O)N[C@@H](CO)C(=O)N2Cc3ccccc3C[C@@H]2C(=O)N2[C@H](C(=O)O)C[C@@H]3CCCC[C@@H]32)CCCCCC1 |
| 6 | 6.3 | – | – | – | NC(N)=NCCC[C@@H](N)C(=O)N[C@@H](CCCN=C(N)N)C(=O)NCCCCCCCCCCC(=O)N[C@@H](CO)C(=O)N[C@@H](C(=O)N1[C@@H](C(=O)O)C[C@H]2CCCC[C@H]21)C1Cc2ccccc2C1 |
| – | – | – | 0.0794 | inactive | NC(N)=NCCC[C@@H](N)C(=O)N[C@@H](CCCN=C(N)N)C(=O)NCCCCCCCCCCC(=O)N[C@@H](CO)C(=O)N1Cc2ccccc2C[C@@H]1C(=O)N1[C@H](C(=O)O)C[C@@H]2CCCC[C@@H]21 |
| – | – | – | 3.98 | inactive | NC(N)=NCCC[C@@H](N)C(=O)N[C@@H](CCCN=C(N)N)C(=O)NCCCCCCCC(=O)N[C@@H](CO)C(=O)N1Cc2ccccc2C[C@@H]1C(=O)N1[C@H](C(=O)O)C[C@@H]2CCCC[C@@H]21 |
| – | – | – | 6.31 | inactive | NC(N)=NCCC[C@@H](N)C(=O)N[C@@H](CCCN=C(N)N)C(=O)NC1(C(=O)N[C@@H](CO)C(=O)N2Cc3ccccc3C[C@@H]2C(=O)N2[C@H](C(=O)O)C[C@@H]3CCCC[C@@H]32)CCCCCCCC1 |
| – | – | > 10 | 3.16 | – | NC(N)=NCCC[C@@H](N)C(=O)N[C@@H](CCCN=C(N)N)C(=O)NC1(C(=O)N[C@@H](CO)C(=O)N2Cc3ccccc3C[C@@H]2C(=O)N2[C@H](C(=O)O)C[C@@H]3CCCC[C@@H]32)CCCCCCC1 |
| – | – | > 10 | 2 | – | NC(N)=NCCC[C@@H](N)C(=O)N[C@@H](CCCN=C(N)N)C(=O)NCCCC(=O)NC1(C(=O)NCCCC(=O)N[C@@H](CO)C(=O)N2Cc3ccccc3C[C@@H]2C(=O)N2[C@H](C(=O)O)C[C@@H]3CCCC[C@@H]32)CCCCCC1 |
| – | – | – | 2 | inactive | NC(N)=NCCC[C@@H](N)C(=O)N[C@@H](CCCN=C(N)N)C(=O)NCCCCCC(=O)N[C@@H](CO)C(=O)N1Cc2ccccc2C[C@@H]1C(=O)N1[C@H](C(=O)O)C[C@@H]2CCCC[C@@H]21 |
| – | – | – | 1 | inactive | NCCCCC(N)C(=O)N[C@@H](CCCN=C(N)N)C(=O)NCCCCCCCCCCC(=O)N[C@@H](CO)C(=O)N1Cc2ccccc2C[C@@H]1C(=O)N1[C@H](C(=O)O)C[C@@H]2CCCC[C@@H]21 (stereo in doubt) |
| – | – | 1.26 | 0.1 | – | CC[C@H](C)[C@H](NC(=O)[C@@H](Cc1ccc2ccccc2c1)NC(=O)[C@H](CO)NC(=O)CCCCCCCCCCNC(=O)[C@H](CCCN=C(N)N)NC(=O)[C@H](CCCCN)NC(C)=O)C(=O)O |
